Data taken from ChEMBL document CHEMBL1126176, “Synthetic modification of a novel microbial ionophore: exploration of anticoccidial structure-activity relationships” (J Med Chem, 1992).

Legend:
[1] = organism: Gallus gallus; test: In vitro concentration of compound to inhibit growth of Eimeria tenella by 50% […]; type: functional, organism-based
Procedure, shortened: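 E. tenella grown in vitro with drug. Growth is compared with nonmedicated controls. The value is the drug concentration (ppm) that inhibits growth by 50%.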

[2] = organism: Gallus gallus; test: Minimum concentration of the compound(ppm) in feed which provides control of Eimeria tenella lesions equivalent to noninfected, nonmedicated birds; type: functional
Procedure, shortened: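 Drug is given continuously in feed to E. tenella-infected birds from 1 day before infection. Birds are killed 6 days after infection and lesions are scored. The value is the lowest feed level (ppm) giving lesion control equal to noninfected, nonmedicated birds.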

CO[C@@H]1[C@@H](O[C@H]2CC[C@H](OC)[C@@H](C)O2)[C@H](C)[C@@](O)(C(C)C(=O)[O-])O[C@H]1[C@H](C)[C@H]1O[C@@]2(CC[C@@](C)([C@H]3CC[C@@](C)([C@@H]4O[C@@H]([C@H]5O[C@](C)(O)[C@H](C)C[C@@H]5C)C[C@@H]4O[C@H]4CC[C@H](OC)[C@@H](C)O4)O3)O2)C[C@H](O)[C@H]1C.[Na+] (stereo partly drawn)
IC50 [1]: 0.03 p.p.m.
MEC [2]: 7.5 p.p.m.

CO[C@@H]1[C@@H](O[C@H]2CC[C@H](OC)[C@@H](C)O2)[C@H](C)[C@](CC(=O)[O-])(OC)O[C@H]1[C@H](C)[C@H]1O[C@@]2(CC[C@@](C)([C@H]3CC[C@@](C)([C@@H]4O[C@@H]([C@H]5O[C@](C)(O)[C@H](C)C[C@@H]5C)C[C@@H]4O[C@H]4CC[C@H](OC)[C@@H](C)O4)O3)O2)C[C@H](O)[C@H]1C.[Na+]
MEC [2]: 120 p.p.m.

CO[C@@H]1[C@@H](O[C@H]2CC[C@H](OC)[C@@H](C)O2)[C@H](C)[C@@](O)(CC(=O)[O-])O[C@H]1[C@H](C)[C@H]1O[C@@]2(CC[C@@](C)([C@H]3CC[C@@](C)([C@@H]4O[C@@H]([C@H]5O[C@](C)(OC)[C@H](C)C[C@@H]5C)C[C@@H]4O[C@H]4CC[C@H](OC)[C@@H](C)O4)O3)O2)C[C@H](O)[C@H]1C.[Na+]
IC50 [1]: 0.02 p.p.m.
MEC [2]: 50 p.p.m.

CO[C@@H]1[C@@H](O[C@H]2CC[C@H](OC)[C@@H](C)O2)[C@H](C)[C@@](O)(CC(=O)[O-])O[C@H]1[C@H](C)[C@H]1O[C@@]2(CC[C@@](C)([C@H]3CC[C@@](C)([C@@H]4O[C@@H]([C@@H](O)[C@@H](C)C[C@@H](C)C(C)(C)O)C[C@@H]4O[C@H]4CC[C@H](OC)[C@@H](C)O4)O3)O2)C[C@H](O)[C@H]1C.[Na+]
IC50 [1]: 0.03 p.p.m.
MEC [2]: >120 p.p.m.

C=CCC(C(=O)[O-])[C@@]1(O)O[C@@H]([C@H](C)[C@H]2O[C@@]3(CC[C@@](C)([C@H]4CC[C@@](C)([C@@H]5O[C@@H]([C@H]6O[C@](C)(O)[C@H](C)C[C@@H]6C)C[C@@H]5O[C@H]5CC[C@H](OC)[C@@H](C)O5)O4)O3)C[C@H](O)[C@H]2C)[C@H](OC)[C@@H](O[C@H]2CC[C@H](OC)[C@@H](C)O2)[C@@H]1C.[Na+] (stereo partly drawn)
IC50 [1]: 0.01 p.p.m.
MEC [2]: 60 p.p.m.

CCC(C(=O)[O-])[C@@]1(O)O[C@@H]([C@H](C)[C@H]2O[C@@]3(CC[C@@](C)([C@H]4CC[C@@](C)([C@@H]5O[C@@H]([C@H]6O[C@](C)(O)[C@H](C)C[C@@H]6C)C[C@@H]5O[C@H]5CC[C@H](OC)[C@@H](C)O5)O4)O3)C[C@H](O)[C@H]2C)[C@H](OC)[C@@H](O[C@H]2CC[C@H](OC)[C@@H](C)O2)[C@@H]1C.[Na+] (stereo partly drawn)
MEC [2]: 30 p.p.m.

CCCC(C(=O)[O-])[C@@]1(O)O[C@@H]([C@H](C)[C@H]2O[C@@]3(CC[C@@](C)([C@H]4CC[C@@](C)([C@@H]5O[C@@H]([C@H]6O[C@](C)(O)[C@H](C)C[C@@H]6C)C[C@@H]5O[C@H]5CC[C@H](OC)[C@@H](C)O5)O4)O3)C[C@H](O)[C@H]2C)[C@H](OC)[C@@H](O[C@H]2CC[C@H](OC)[C@@H](C)O2)[C@@H]1C.[Na+] (stereo partly drawn)
IC50 [1]: 0.01 p.p.m.
MEC [2]: 60 p.p.m.

CO[C@@H]1[C@@H](O[C@H]2CC[C@H](OC)[C@@H](C)O2)[C@H](C)[C@@](O)(CC(=O)[O-])O[C@H]1[C@H](C)[C@H]1O[C@@]2(CC[C@@](C)([C@H]3CC[C@@](C)([C@@H]4O[C@@H]([C@@H](O)[C@@H](C)C[C@@H](C)[C@@H](C)O)C[C@@H]4O[C@H]4CC[C@H](OC)[C@@H](C)O4)O3)O2)C[C@H](O)[C@H]1C.[Na+]
IC50 [1]: 0.05 p.p.m.
MEC [2]: 80 p.p.m.

CO[C@@H]1[C@@H](O)[C@H](C)[C@@](O)(CC(=O)[O-])O[C@H]1[C@H](C)[C@H]1O[C@@]2(CC[C@@](C)([C@H]3CC[C@@](C)([C@@H]4O[C@@H]([C@H]5O[C@](C)(O)[C@H](C)C[C@@H]5C)C[C@@H]4O)O3)O2)C[C@H](O)[C@H]1C.[Na+]
IC50 [1]: > 1 p.p.m.
MEC [2]: >50 p.p.m.

C#CCC(C(=O)[O-])[C@@]1(O)O[C@@H]([C@H](C)[C@H]2O[C@@]3(CC[C@@](C)([C@H]4CC[C@@](C)([C@@H]5O[C@@H]([C@H]6O[C@](C)(O)[C@H](C)C[C@@H]6C)C[C@@H]5O[C@H]5CC[C@H](OC)[C@@H](C)O5)O4)O3)C[C@H](O)[C@H]2C)[C@H](OC)[C@@H](O[C@H]2CC[C@H](OC)[C@@H](C)O2)[C@@H]1C.[Na+] (stereo in doubt; 2e)
MEC [2]: >60 p.p.m.

C#CCC(C(=O)[O-])[C@@]1(O)O[C@@H]([C@H](C)[C@H]2O[C@@]3(CC[C@@](C)([C@H]4CC[C@@](C)([C@@H]5O[C@@H]([C@H]6O[C@](C)(O)[C@H](C)C[C@@H]6C)C[C@@H]5O[C@H]5CC[C@H](OC)[C@@H](C)O5)O4)O3)C[C@H](O)[C@H]2C)[C@H](OC)[C@@H](O[C@H]2CC[C@H](OC)[C@@H](C)O2)[C@@H]1C.[Na+] (stereo in doubt; 2f)
IC50 [1]: 0.01 p.p.m.
MEC [2]: 60 p.p.m.

CO[C@@H]1[C@@H](O[C@H]2CC[C@H](OC)[C@@H](C)O2)[C@H](C)[C@@](O)(CC(=O)[O-])O[C@H]1[C@H](C)[C@H]1O[C@@]2(CC[C@@](C)([C@H]3CC[C@@](C)([C@@H]4O[C@@H]([C@H]5O[C@](C)(O)[C@H](C)C[C@@H]5C)C[C@@H]4O[C@H]4CC[C@H](OC)[C@@H](C)O4)O3)O2)C[C@H](O)[C@H]1C.[Na+] [IONOPHORE]
IC50 [1]: 0.03 p.p.m.
MEC [2]: 15 p.p.m.

CO[C@@H]1[C@@H](O)[C@H](C)[C@@](O)(CC(=O)[O-])O[C@H]1[C@H](C)[C@H]1O[C@@]2(CC[C@@](C)([C@H]3CC[C@@](C)([C@@H]4O[C@@H]([C@H]5O[C@](C)(O)[C@H](C)C[C@@H]5C)C[C@@H]4O[C@H]4CC[C@H](OC)[C@@H](C)O4)O3)O2)C[C@H](O)[C@H]1C.[Na+] [SEMDURAMICIN SODIUM]
IC50 [1]: 0.03 p.p.m.
MEC [2]: 25 p.p.m.
